# OXTR ag – human OXTR agonists, primary screen, fluorescence, CHO-OTR cells, Fluo-8 calcium; 320,000 tested, 0.32% active; activation, % at 3 µM; Fluo-8 calcium fluorescence; normalized: DMSO 0%, oxytocin 100%;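 active = activation above the mean of all tested compounds plus 3 SD, cutoff set per screening run, cut at about 20% in these data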;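 also: peak over basal fluorescence ratio from a 100 s FLIPR kinetic read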
# V1R ag counter – agonists of human V1a receptor, primary screen, counter-screen for OXTR agonist project, fluorescence, CHO-V1R cells; 320,000 tested, 0.25% active; Fluo-8 calcium fluorescence, agonist mode; 0% DMSO, 100% 3 nM vasopressin; activation, % at 3 µM; Vasopressin V1a receptor (Homo sapiens), P37288;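 active = activation above the mean activation of all tested compounds plus 3 SD, per screening run, cut at about 20% in these data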;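 also: signal is peak over basal fluorescence ratio across a 100 second FLIPR read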
# Target sequence (P37288 whole entry, looked up): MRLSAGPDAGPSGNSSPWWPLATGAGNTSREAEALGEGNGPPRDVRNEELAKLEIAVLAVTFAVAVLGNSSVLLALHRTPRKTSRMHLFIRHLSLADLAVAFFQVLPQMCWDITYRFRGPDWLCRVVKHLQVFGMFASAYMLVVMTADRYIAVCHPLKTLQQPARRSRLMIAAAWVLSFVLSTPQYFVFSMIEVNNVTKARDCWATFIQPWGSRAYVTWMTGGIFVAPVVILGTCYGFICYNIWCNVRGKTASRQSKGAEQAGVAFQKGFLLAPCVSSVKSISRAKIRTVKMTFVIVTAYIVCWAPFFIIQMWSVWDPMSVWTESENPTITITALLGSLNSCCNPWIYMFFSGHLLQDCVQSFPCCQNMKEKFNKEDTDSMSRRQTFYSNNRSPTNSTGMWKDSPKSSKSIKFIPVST
# TAAR1 agonist – human TAAR1 agonists, primary screen, Fluo-8 calcium fluorescence, CHO RD-HGA16 cells; Trace amine-associated receptor 1 (Homo sapiens), Q96RJ0; vehicle wells 0%, saturating PEA agonist 100%; activation, % at 3 µM; 360,000 tested, 0.99% active;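 active = activation above the mean activation of all test compounds in the run plus 3 SD, cut at about 38% in these data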
#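 Repeats: no replicates (n 1) | Material: CHO-derived RD-HGA16 cells with stable Gα16 and human TAAR1 | Technique: Kinetic Fluo-8 calcium fluorescence | Schedule: 17-24 h seeding, 75 min 37 °C dye, 30 min RT | Evaluation: % activation from peak over basal fluorescence ratio, DMSO-to-PEA scaled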
# TAAR1 antagonist – human TAAR1 antagonists, primary screen, Fluo-8 calcium fluorescence, CHO RD-HGA16 cells | AID 624466, 2012 | antagonist | 360,000 tested, 1.5% active | Trace amine-associated receptor 1 (Homo sapiens), Q96RJ0 | inhibition, % at 3 µM;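 active = inhibition above a per-plate cutoff, the mean inhibition of test compounds on that plate plus 3 SD, cut at about 49% in these data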;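 also: 0% = DMSO plus EC80 beta-PEA response and 100% = DMSO alone without agonist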
#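 Material: CHO RD-HGA16 cells bearing hTAAR1; compound dosing: one-point dosing, 3 µM nominal final; schedule: dye loading 75 min at 37 °C, then 30 min room temperature; measured by: calcium fluorescence with Fluo-8; control set: vehicle and agonist controls; replication: n of 1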
# OXTR potentiator – human OXTR potentiators, primary screen, fluorescence, CHO-OTR cells, Fluo-8 calcium; Fluo-8 calcium fluorescence, potentiator mode; 0% = oxytocin EC15, 100% = EC100; activation, % at 3 µM; 320,000 tested, 0.061% active; AID 2445, 2010;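 active = activation above that plate's cutoff, the mean activation of tested compounds plus 3 SD, cut at about 6.6% in these data, passing the limit was not always enough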;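 also: 100% uses oxytocin at 75 nM as the full agonist control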
#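 Assay system: CHO cell line stably expressing human OTR | Also added: Oxytocin at about EC15, sub-maximal agonist stimulus | Times: Compound 6 min at room temperature before oxytocin, 100 s read | Measured by: Fluo-8 intracellular calcium fluorescence, ex 470-495, em 515-575 nm | Controls: EC15 oxytocin alone as 0%, 75 nM oxytocin as 100%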
# Active calls of the source: *; . = not tested or not shown. This is a sample that favours compounds with a hit; in the whole collection about 2.3% have one here.
SMILES,OXTR ag,V1R ag counter,TAAR1 agonist,TAAR1 antagonist,OXTR potentiator
CCOC(=O)c1cn(Cc2ccccc2)c2cc(C)nn2c1=O,0,0,3,-8,-9
O=C1NC[C@H](c2ccccc2)OC(=O)[C@H](Cc2ccc(F)cc2)CC/C=C/C[C@@H]1CC(=O)N(CCO)Cc1ccccc1,-1,2,18,57*,-10
OC1(c2ccc(OC(F)F)cc2)CSC(=Nc2cccnc2)N1Cc1ccco1 (stereo not drawn),.,.,10,57*,.
Cc1cc(F)ccc1-c1cc(C(=O)NCc2ccc(C(F)(F)F)cc2)[nH]n1,.,.,56*,71*,.
CCc1nc2ccc(C(=O)NCc3ccccc3OC)cn2c1N(C)Cc1ccc(OC)cc1,.,.,-3,51*,.
O=C(Nc1cccc(S(=O)(=O)NC2=NCCC2)c1)c1cc(-c2ccccn2)nc2ccccc12,0,1,12,51*,0
CCOc1cc(N(CC)CC)ccc1/C=C(/C#N)c1nc2ccccc2[nH]1,114*,116*,48*,92*,-24
O=C(C[C@H]1CC[C@H](NC(=O)C2CCOCC2)[C@@H](CO)O1)NCc1ccncc1,.,.,4,-11,.
CC1(C)C(=O)Nc2ccccc2N1C(=O)COC(=O)c1cccc(O)c1,2,0,14,31,-7
CN(C)S(=O)(=O)c1cccc(NC(=O)c2ccc(COc3ccccc3)cc2)c1,13,14,15,77*,-15
O=C(Nc1c(C(=O)N2CCOCC2)cnn1-c1ccccc1)c1cccc(F)c1,-1,0,0,0,-7
CNc1cnc(-c2ccc(F)c(F)c2F)cn1,.,.,-1,-24,.
Fc1ccc(-n2cc(-c3ccccc3)c3c(NN4CCOCC4)ncnc32)cc1,6,3,8,18,-6
CCS(=O)(=O)Nc1ccc(C2=NN(C(=O)c3ccco3)C(c3ccc(C)cc3)C2)cc1 (stereo not drawn),-1,0,.,.,11*
O=C(/C=C/c1ccccc1)c1cc(Br)ccc(=O)c1O,13,2,41*,54*,-17
Cc1ccc(C(C(=O)NCc2ccc(F)cc2)N(CCCO)C(=O)C2COc3ccccc3O2)o1 (stereo not drawn),2,2,16,52*,-16
Cc1[nH]n(-c2ccccc2)c(=O)c1N=Nc1nccs1,10,-1,42*,8,-2
COc1ccc(NC(C)=O)cc1NS(=O)(=O)c1ccc2c(c1)OCCO2,2,0,1,8,-1
COc1ccccc1OCC(=O)Nc1nc(-c2ccc(S(=O)(=O)N3CCOCC3)cc2)cs1,1,1,18,36,-22
CCCCCCCCN1C(=O)[C@@H](CC(=O)NCc2ccc(OC)c(OC)c2)C[C@@]2(C(=O)OC)C1=C[C@H](C(C)(C)C)O[C@@H]2C,.,.,-2,-39,.
Cc1c(C(=O)NCC2COc3ccccc3O2)oc2ccc(S(=O)(=O)N3CCOCC3)cc12 (stereo not drawn),8,6,33,58*,-9
CC(C)CNS(=O)(=O)c1ccc(CCC(=O)Nc2cc(Cl)ccc2Oc2ccccc2)cc1,0,3,7,63*,-12
COc1ccc(/C=C2\CN(Cc3ccccc3)C/C(=C\c3ccc(OC)cc3OC)C2=O)c(OC)c1,-1,0,13,57*,-22
COC(=O)Oc1ccc(/C=N/NC(=O)CSCc2ccccc2Br)cc1OC,7,7,11,36,-12
CC(C)C1=CC2C3C(C(C(C)C)=CC(=O)[C@@]3(C)O)C1C(=O)C2(C)O (stereo partly drawn),.,.,2,-9,.
SMILES,OXTR ag,V1R ag counter,TAAR1 agonist,TAAR1 antagonist,OXTR potentiator
COCc1ccc(CN2CCC(C(=O)Nc3cccc(-c4cccc(Cl)c4)c3)CC2)o1,23*,28*,18,21,-16
CN(C)C(=O)[C@@H]1C[C@H]1[C@@H](NC(=O)OCc1ccccc1)c1ccccc1,2,0,3,3,-8
O=C(CCCN1CCC(O)(c2cccc(C(F)(F)F)c2)CC1)c1ccc(F)cc1,7,2,15,14,-5
C[C@H]1CN([C@@H](C)CO)C(=O)CCCn2nncc2CO[C@@H]1CN(C)S(=O)(=O)c1cccs1,.,.,1,2,.
Cc1nn(C)cc1C(C(=O)NC1CCCCC1)N(C(=O)Cc1cccs1)c1ccc(F)cc1 (stereo not drawn),-1,1,13,5,4
O=C(CCN1C(=O)C2CCCCC2C1=O)Nc1nc(-c2ccc(F)c(F)c2)cs1 (stereo not drawn),3,4,16,38,-10
O=S(=O)(NCC(Nc1ccccc1)c1ccccc1)c1ccc(Cl)cc1 (stereo not drawn),-2,0,-1,51*,-16
COc1ccc(N2CCN(C(=O)c3ccc(-c4nc5ccccc5s4)o3)CC2)cc1,-1,0,1,-5,10
Cc1ccc(NC(=O)COC(=O)C2(c3ccc(Cl)cc3)CCCC2)cc1,2,3,10,58*,-12
COC(=O)[C@@]1(Sc2ccc(C)cc2)CC(=O)N(c2ccc3c(ccn3C)c2)[C@@H]1c1ccccc1,.,.,3,55*,.
Cc1cc(C(=O)N/N=C/c2cc(Br)ccc2OC(=O)c2ccccc2)n[nH]1,-2,2,13,51*,-15
O=C(C1=C(O)C(=O)N(c2nccs2)C1c1ccccc1)c1cc2ccccc2o1 (stereo not drawn),20*,186*,5,-38,-9
O=C(c1ccc2c(c1)OCO2)N1CCN(CCN2C(=O)c3cccc4cccc(c34)C2=O)CC1,.,.,4,-10,.
COc1ccc(NC(=O)COc2ccc(N(C)S(=O)(=O)c3ccc(Cl)cc3)cc2)cc1OC,14,11,8,61*,-22
Cc1ccc(C)c(N2CCN(C(=O)CCc3nc(-c4cccc(F)c4)no3)CC2)c1,.,.,-2,11,.
O=S1(=O)CC(N2CCN(CCO)CC2)CN1Cc1cn(Cc2ccc(C(F)(F)F)cc2)nn1 (stereo not drawn),.,.,1,-16,.
O=C(c1cn(-c2ccccc2)nc1-c1cccs1)N1CCN(c2ccccn2)CC1,-2,0,11,49*,-5
C[C@H](CO)NC(=O)c1[nH]cnc1C(=O)Nc1ccc(CNC(=O)OC(C)(C)C)cc1,.,.,2,-6,.
CC1CCN(c2ccc3c(c2)S(=O)(=O)c2cccc(C(=O)NC[C@@H]4CCCO4)c2C3=O)CC1,8,5,31,60*,-2
C=CCN1C(=O)C(CC(=O)O)S/C1=N/N=C/c1ccc(N(CC)CC)cc1 (stereo not drawn),0,0,8,-15,3
O=C(NCCc1ccccc1)C1Cc2c(-c3ccccc3)ccnc2O1 (stereo not drawn),.,.,0,4,.
COc1cc(OC)c(C(=O)OCC(=O)c2ccc3c(c2)NC(=O)CO3)cc1OC,3,2,12,13,-3
